Screens deposited in PubChem by The Scripps Research Institute Molecular Screening Center.
Compounds with a hit are over-represented: about 1.4% of the library has one in this group of screens.
HTRA1 inhibitor = HTRA1 (human) protease inhibition; AID 504803; 0.5% of 340,000 active; recombinant HTRA1, FP-rhodamine activity-based probe, fluorescence polarization; Q92743; inhibition, % at 5.96 µM; in the data active means inhibition above about 36%
Target sequence (Q92743 whole entry, looked up): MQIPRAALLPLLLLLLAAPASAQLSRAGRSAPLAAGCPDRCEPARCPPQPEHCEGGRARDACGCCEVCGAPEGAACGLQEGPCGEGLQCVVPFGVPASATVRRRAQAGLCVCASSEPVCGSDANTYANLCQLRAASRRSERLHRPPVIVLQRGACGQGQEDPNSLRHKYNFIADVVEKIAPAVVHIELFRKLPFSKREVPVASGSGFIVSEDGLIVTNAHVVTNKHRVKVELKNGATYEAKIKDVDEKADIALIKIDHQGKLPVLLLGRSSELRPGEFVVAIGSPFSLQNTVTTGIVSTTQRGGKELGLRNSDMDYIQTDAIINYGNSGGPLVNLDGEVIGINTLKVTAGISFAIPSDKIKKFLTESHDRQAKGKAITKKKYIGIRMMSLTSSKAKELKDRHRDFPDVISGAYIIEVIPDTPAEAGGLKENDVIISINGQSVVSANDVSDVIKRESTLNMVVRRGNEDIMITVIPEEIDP
mABHD4 FP = inhibitors of mouse ABHD4; Q8VD66; purified mABHD4, FP-Rh probe fluorescence polarization; inhibition, % at 8.92 µM; 0.54% of 370,000 active; AID 720543;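 active means inhibition exceeding the mean over every tested compound plus 3 SD, cut at about 30% in these data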
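Assay system: Wild-type mouse ABHD4 protein | Medium: HEPES pH 7.0 buffer, 150 mM NaCl, 0.01% Pluronic F-127 | Incubation: Enzyme–compound pre-incubation 45 min, then probe 60 min, both 25 °C | Technique: Fluorescence polarization with parallel and perpendicular emission, 525/598 nm | Evaluation: % inhibition of FP-Rh probe binding versus controls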
RBBP9 inhibitor = blocks human serine hydrolase RBBP9. recombinant RBBP9, FP-Rh probe fluorescence polarization. inhibition, % at 7.94 µM. 0.2% of 220,000 active. AID 1515;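 active means inhibition above the campaign mean of all tested compounds plus 3 SD, cut at about 14% in these data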
Target sequence (O75884 whole entry, looked up): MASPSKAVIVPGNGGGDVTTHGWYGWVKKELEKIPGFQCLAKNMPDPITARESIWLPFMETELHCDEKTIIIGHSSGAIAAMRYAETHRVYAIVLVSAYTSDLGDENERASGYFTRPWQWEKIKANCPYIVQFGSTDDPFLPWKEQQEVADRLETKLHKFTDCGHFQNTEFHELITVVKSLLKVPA
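Measured by: FP readout at 525/598 nm; material: recombinant human RBBP9; also added: Serine-hydrolase probe FP-Rh, 375 nM pre-mixing; medium: Tris buffer pH 8.0, NaCl, Pluronic; replication: one well per compound; doses: one concentration, 7.94 µM nominal, 0.794% DMSO; timing: preincubation 30 min plus labeling 45 min at 25 °C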
SIAE inh = blocks human sialic acid acetylesterase; Q9HAT2; 0.69% of 370,000 active; AID 1053197; inhibition, % at 9.66 µM; SIAE FP-Rh probe binding, fluorescence polarization;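 active means inhibition above a cutoff: mean of compounds within the control limits plus 3 SD of those, cut at about 17% in these data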
RBBP9 confirm = confirmation of human RBBP9 inhibitors; shares compounds with RBBP9 inhibitor; recombinant RBBP9, FP-Rh probe fluorescence polarization; inhibition, % at 7.94 µM; 36% of 410 active; AID 1537;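 active means inhibition above the hit cutoff derived for the primary screen, cut at about 15% in these data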
Numbers stand for hits; i = inactive; nt = no result shown.

SMILES | HTRA1 inhibitor | mABHD4 FP | RBBP9 inhibitor | SIAE inh | RBBP9 confirm
COc1ccc(C2C(C#N)=C(N)Oc3c2c(C)nn3-c2ccccc2)cc1Cn1nc(C)c([N+](=O)[O-])c1C (configuration not stated) | i | i | 18.2 | i | i
C[C@H](c1ccccc1)N1C[C@H](COCc2ccccc2)Oc2cc(N3CC[C@@H](N(C)C)C3)ccc2S1(=O)=O | nt | i | nt | i | nt
CCOc1cc(/C=C/C(=O)N(CC)CC(=O)NCc2cccs2)cc(Cl)c1OC | i | i | nt | i | nt
COc1ccc(OC)c2c1C(=O)C(Cl)=C(Cl)C2=O | i | i | 78.8 | i | 81.4
CC(=O)Nc1cccc(-c2csc(NCc3ccccc3)n2)c1 | i | i | 14.7 | i | i
OCCC(N1CCOCC1)C(O)(c1ccccc1)c1ccccc1 (configuration not stated) | nt | i | nt | i | nt
CC(=O)NC(C)c1cc(Cl)c2ccccc2c1O (configuration not stated) | i | i | nt | i | nt
CCOc1ccc(-n2c(COc3ccc(Cl)cc3)nnc2SCC(=O)Nc2ccc(OCc3ccccc3)cc2)cc1 | nt | i | nt | i | nt
CN(C)c1ccc(C(=O)C(O)c2ccccc2Cl)cc1 (configuration not stated) | i | i | nt | i | nt
O=C1C2CC=CCC2C(=O)N1Cc1ccccc1 (configuration not stated) | i | i | 18.8 | i | i
CCCCN(C(=O)c1cc2ccccc2o1)c1c(N)n(CC(C)C)c(=O)[nH]c1=O | i | i | 19.8 | i | i
COc1cc(C2C(C(=O)OC(C)C)=C(C)Nc3[nH]c(=O)[nH]c(=O)c32)ccc1O (configuration not stated) | i | i | 17.1 | i | i
Oc1oc(-c2ccccc2)nc1C=Nc1ccccc1 | i | i | i | i | nt
COC(=O)c1ccc(N2C(=O)CC(N3CCN(c4ccccc4)CC3)C2=O)cc1 (configuration not stated) | i | i | 21.2 | i | i
COC(=O)C1CN(Cc2ccc(F)cc2)CCS(=O)(=O)N1Cc1cn(Cc2ccc(F)cc2)nn1 (configuration not stated) | nt | i | nt | i | nt
Cc1ccn2c(Nc3ccc4c(c3)OCO4)c(-c3ccc(O)cc3)nc2c1 | i | i | 17.4 | i | 27.8
CC1Cc2cc(/C(O)=C3/C(=O)C(=O)N(CCCn4ccnc4)C3c3ccncc3)ccc2O1 (configuration not stated) | i | i | 14.4 | i | i
COc1ccc(NC(=S)NCc2ccco2)c(OC)c1 | i | i | 17.2 | i | i
Cc1nn(-c2ccccc2)c2c1C(c1ccccc1)C(C#N)=C(N)O2 (configuration not stated) | i | i | 16.4 | i | i
O=C(C(=O)N1CCC(CNC(=O)c2cccs2)CC1)c1cc2ccccc2o1 | nt | i | nt | i | nt
Cc1cc(C)cc(Nc2ccc(C(=O)O)cc2N)c1 | i | i | i | i | nt
COc1ccc(C2=CC(=O)C[C@H](COCc3ccccc3)N(C(=O)OC(C)(C)C)O2)cc1 | i | i | nt | i | nt
COC(=O)[C@H]1C[C@@]2(C)c3ccccc3N(C(=O)OC(C)(C)C)[C@H]2N1C(=O)OC(C)(C)C | nt | i | nt | i | nt
Cc1nn(-c2ccccc2)c(Cl)c1/C=N/NC(=O)CNC(=O)c1ccccc1Cl | i | i | 38.7 | i | i
NC(=O)CC1Nc2cccc3cccc(c23)NC1=O (configuration not stated) | i | i | 28.8 | i | i
SMILES | HTRA1 inhibitor | mABHD4 FP | RBBP9 inhibitor | SIAE inh | RBBP9 confirm
COc1ccc(-c2[nH]c(-c3ccccc3)nc2SCC(=O)Nc2nccs2)cc1 | i | i | 25.6 | i | i
COC(=O)C1CSc2[nH]c(=O)sc2C1c1ccc(O)c(OC)c1 (configuration not stated) | i | i | 14.4 | i | i
CC(C)n1nnnc1C1(C)CSCC(=O)N1Cc1cccc(F)c1 (configuration not stated) | nt | i | nt | i | nt
CCOc1ccc(S(=O)(=O)Nc2ccc(Cl)cn2)c(C)c1C | i | i | 16.9 | i | i
CCCCNC(=O)c1c(C)cc(=O)oc1C | i | i | 16.1 | i | i
Cc1[nH]c2ccccc2c1C(=O)COC(=O)c1ccc[n+]([O-])c1 | i | i | 15.8 | i | i
CCN1CCN(c2nc3c(c(=O)[nH]c(=O)n3C)n2CCSc2nc3ccccc3s2)CC1 | i | i | i | i | nt
COc1cccc(-c2nc(NCc3ccccc3)c3ccccc3n2)c1O | i | i | nt | i | nt
CCNC(=O)C1CCCN(C(=O)c2ccccc2)CC1 (configuration not stated) | nt | i | nt | i | nt
CC(=O)c1cccc(NC(=S)NC(=O)c2ccccc2)c1 | i | i | i | i | nt
COc1cc(Cn2cc([C@]34C[C@H]5C(=O)N(C)CC(=O)N5[C@H]3N(S(=O)(=O)c3ccccc3)c3ccccc34)c3ccccc32)cc(OC)c1 | nt | i | nt | i | nt
O=C(c1cccc(S(=O)(=O)N2CCOCC2)c1)N(Cc1nnc(-c2ccccc2Cl)o1)C1CC1 | i | i | nt | i | nt
Oc1ccc(-c2nc3ncccn3c2Nc2ccc3c(c2)OCO3)cc1 | i | i | i | i | nt
O=C(COC(=O)/C=C/c1ccc(Cl)cc1)NCCc1ccccc1 | i | i | 16.6 | i | i
CCC[N+]1(CC#CC(O)(c2ccccc2)C2CCCCC2)CCCCC1 (configuration not stated) | i | i | 15.1 | i | 39.2
COc1cc2[nH]c(=S)nc(Nc3ccc(NC(C)=O)cc3)c2cc1OC | i | i | 29.1 | i | 51.7
CCCCNc1c(-c2cccc(SC3CCCCC3)c2)nc2ccc(Cl)cn12 | i | i | nt | i | nt
CCCCNC(=O)O[C@@H]1C[C@H]2CCCC(=O)N3CC[C@@H](C1)[C@@H]23 | i | i | nt | i | nt
Cc1ccc(Nc2ccc(C(N)=O)cc2[N+](=O)[O-])cc1C | i | i | i | i | nt
O=C1CSC(=S)N1/N=C/c1ccc(O)c(O)c1O | i | nt | 14.6 | nt | 27.1
O=C(NC1CCCCC1)c1ccc(S(=O)(=O)N2CCCCC2)cc1 | i | i | i | i | nt
OC(COCc1ccccc1)CN1CCc2ccccc2C1 (configuration not stated) | i | i | i | i | nt
CCOc1cccc(CN2CCN(Cc3ccc(C)o3)C(CCO)C2)c1O (configuration not stated) | i | i | 14.7 | i | i
Oc1ccc(-c2cn3c(n2)SCC3)cc1O | i | i | 20.9 | i | 51.3
CCc1ccccc1NC(=O)CSc1nnc(Cn2nnc3ccccc32)n1C | i | i | 15.2 | i | i
CC1CCCCC1NC(=O)c1ccc(S(=O)(=O)NCc2ccco2)cc1 (configuration not stated) | i | i | 17.8 | i | i
CC(C)(C)c1ccc(S(=O)(=O)N2CCC(C(=O)NCC3COCCO3)CC2)cc1 (configuration not stated) | nt | i | nt | i | nt
O=C(N=Nc1c(O)[nH]c2ccc([N+](=O)[O-])cc12)c1ccccc1[N+](=O)[O-] | i | i | i | i | nt
Cc1ccc(C)n1-c1ccc(N2CCOCC2)c([N+](=O)[O-])c1 | i | i | 15.8 | i | i
